Results on 18 compounds are retold here after ChEMBL document CHEMBL1141268, “Glycogen synthase kinase-3 (GSK-3) inhibitory activity and structure-activity relationship (SAR) studies of the manzamine alkaloids. Potential for Alzheimer's disease” (J Nat Prod, 2007).

Each structure is given as a SMILES string. Active and inactive are the calls of the source. No cut-off for these calls is given here.

Assay [1] addresses T1, Glycogen synthase kinase-3 beta (Homo sapiens, UniProt P49841). The assay can be described thus: Inhibition of human recombinant GSKbeta at 25 uM. The method in brief:
(§1)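 Recombinant human GSK-3β in 11 mM MOPS pH 7.4, 0.2 mM EDTA, 1.25 mM EGTA, 26.25 mM MgCl2, 0.25 mM orthovanadate. Substrate was 62.5 µM GS-2 peptide, with γ-[33P]ATP plus unlabeled ATP at 12.5 µM final. Reaction ran 30 min at 30 °C. Aliquots were spotted on P81 phosphocellulose, washed and scintillation-counted. IC50 came from nonlinear regression of inhibition curves.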
Target sequence in this assay (P49841 whole entry, looked up): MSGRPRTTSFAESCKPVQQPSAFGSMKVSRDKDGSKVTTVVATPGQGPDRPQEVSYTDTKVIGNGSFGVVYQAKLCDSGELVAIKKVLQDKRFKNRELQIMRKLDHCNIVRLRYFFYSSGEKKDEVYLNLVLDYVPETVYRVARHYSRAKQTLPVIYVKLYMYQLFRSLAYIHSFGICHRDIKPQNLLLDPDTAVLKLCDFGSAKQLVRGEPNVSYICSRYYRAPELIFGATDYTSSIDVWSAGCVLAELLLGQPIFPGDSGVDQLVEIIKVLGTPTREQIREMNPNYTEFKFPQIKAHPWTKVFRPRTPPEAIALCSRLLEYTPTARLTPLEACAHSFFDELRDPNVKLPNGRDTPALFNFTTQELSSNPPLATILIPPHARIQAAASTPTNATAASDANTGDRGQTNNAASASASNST

For assay [2], the target named is T1, Glycogen synthase kinase-3 beta. As to the kind of experiment: Inhibition of human recombinant GSKbeta. The method, boiled down: as §1
Target sequence in this assay (P49841 whole entry): as the sequence (P49841 whole entry, looked up) above
Assay [3] deals with Cyclin-dependent kinase 1 (Homo sapiens) (UniProt P06493). As to the kind of experiment: Inhibition of recombinant CDK1. The method in brief: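 Recombinant CDK-1 in ADBI buffer (20 mM MOPS pH 7.2, 25 mM β-glycerol phosphate, 5 mM EGTA, 1 mM sodium orthovanadate). Histone H1 substrate at […] and ATP at 22 µM final. Reaction run 15 min at 30 °C.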
The nature of assay [4]: Inhibition of recombinant PKA. The method, boiled down:
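Recombinant PKA catalytic subunit in ADBI buffer with Kemptide substrate and 35 µM unlabeled ATP. Incubated 20 min; otherwise as the other kinase assays (γ-[33P]ATP, P81 filter binding, scintillation counting).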

A short description of assay [5]: Inhibition of recombinant MAPK. The method in brief:
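ERK1 (recombinant MAP kinase) in ADBI buffer (20 mM MOPS pH 7.2, 25 mM β-glycerol phosphate, 5 mM EGTA, 1 mM sodium orthovanadate) with 10 µg myelin basic protein as substrate. ATP at 20 µM final. Incubated 15 min; otherwise as the GSK-3β radiometric P81 filter assay.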

In assay [6] the target is Glycogen synthase kinase-3 alpha (Homo sapiens) (UniProt P49840). The assay can be described thus: Inhibition of recombinant GSKalpha. The method in brief: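 Recombinant GSK-3α, run as the GSK-3β radiometric protocol: MOPS pH 7.4 buffer with EDTA, EGTA, MgCl2 and orthovanadate, plus γ-[33P]ATP. GS-2 peptide at 20 µM final and ATP at 26 µM. Incubated 12 min, then P81 filter binding and scintillation counting. IC50 by nonlinear regression.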

Assay [7] addresses Cyclin-dependent kinase 5/CDK5 activator 1 (Homo sapiens, UniProt Q00535). As to the kind of experiment: Inhibition of human recombinant CDK5/p35. The format is protein-complex assay. The method, boiled down:
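Human recombinant cdk5-p35 with histone H1 substrate, run as the GSK-3β protocol: 11 mM MOPS pH 7.4, 0.2 mM EDTA, 1.25 mM EGTA, 26.25 mM MgCl2, 0.25 mM sodium orthovanadate, γ-[33P]ATP plus unlabeled ATP (12.5 µM final). Incubated 30 min at 30 °C, spotted on P81 phosphocellulose, washed, scintillation counted. IC50 by nonlinear regression of inhibition curves.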

Sequence of Glycogen synthase kinase-3 alpha (Homo sapiens) (P49840 2-483 limits assumed): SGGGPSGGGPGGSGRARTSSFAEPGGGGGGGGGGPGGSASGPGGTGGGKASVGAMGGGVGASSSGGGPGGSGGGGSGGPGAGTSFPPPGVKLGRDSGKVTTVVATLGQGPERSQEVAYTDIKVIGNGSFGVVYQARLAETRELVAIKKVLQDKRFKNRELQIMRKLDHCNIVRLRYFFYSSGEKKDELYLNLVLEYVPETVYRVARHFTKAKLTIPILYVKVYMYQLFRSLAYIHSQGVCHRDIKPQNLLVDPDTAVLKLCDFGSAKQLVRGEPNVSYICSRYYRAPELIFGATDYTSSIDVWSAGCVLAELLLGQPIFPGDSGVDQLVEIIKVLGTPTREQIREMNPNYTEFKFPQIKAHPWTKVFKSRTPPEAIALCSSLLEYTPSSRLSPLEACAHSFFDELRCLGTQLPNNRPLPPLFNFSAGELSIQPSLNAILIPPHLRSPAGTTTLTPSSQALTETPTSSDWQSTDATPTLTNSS
Sequence of Cyclin-dependent kinase 1 (Homo sapiens) (P06493 whole entry, looked up): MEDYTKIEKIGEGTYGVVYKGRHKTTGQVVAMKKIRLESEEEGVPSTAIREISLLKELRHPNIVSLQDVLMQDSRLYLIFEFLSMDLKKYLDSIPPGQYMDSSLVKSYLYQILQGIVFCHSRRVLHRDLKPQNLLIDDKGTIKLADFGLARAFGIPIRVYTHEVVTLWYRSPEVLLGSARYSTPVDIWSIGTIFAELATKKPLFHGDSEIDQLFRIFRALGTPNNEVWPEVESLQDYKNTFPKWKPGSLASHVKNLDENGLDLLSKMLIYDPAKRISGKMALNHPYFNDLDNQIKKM
Sequence of Cyclin-dependent kinase 5/CDK5 activator 1 (Q00535 whole entry): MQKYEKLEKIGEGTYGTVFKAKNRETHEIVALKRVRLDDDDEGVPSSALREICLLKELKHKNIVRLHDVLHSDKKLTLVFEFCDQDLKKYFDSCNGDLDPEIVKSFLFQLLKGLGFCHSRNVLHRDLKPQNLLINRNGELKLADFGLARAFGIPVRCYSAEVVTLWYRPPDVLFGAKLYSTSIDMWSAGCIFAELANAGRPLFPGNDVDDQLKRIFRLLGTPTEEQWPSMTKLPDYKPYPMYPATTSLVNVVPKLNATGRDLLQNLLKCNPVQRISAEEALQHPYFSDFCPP
Sequence of Cyclin-dependent kinase 5/CDK5 activator 1 (Q15078 whole entry, further chain): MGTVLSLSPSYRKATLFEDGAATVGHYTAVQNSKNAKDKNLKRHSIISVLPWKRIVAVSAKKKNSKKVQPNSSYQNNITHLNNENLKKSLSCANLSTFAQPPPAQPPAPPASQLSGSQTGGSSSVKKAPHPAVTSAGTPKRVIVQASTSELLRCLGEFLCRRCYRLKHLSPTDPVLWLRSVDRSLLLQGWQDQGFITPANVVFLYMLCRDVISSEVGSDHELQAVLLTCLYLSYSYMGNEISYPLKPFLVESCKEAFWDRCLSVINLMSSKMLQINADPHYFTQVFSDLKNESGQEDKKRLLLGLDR

Broadly, the inhibition is the drop in the measured response relative to a control, in per cent. As for `Oc1cccc2c1[nH]c1c(C3=C[C@@]4(O)CCCCCCCCN5CCC3[C@]3(C[C@@H]6CCCCCCN6[C@H]34)C5)nccc12` (stereo not given in full), the inhibition in assay [1] is 29%.

Broadly, the IC50 is the midpoint of a concentration-inhibition curve. Consider `Oc1ccc2[nH]c3c(C4=C[C@@]5(O)CC/C=C\CCCCN6CCC4[C@]4(C[C@@H]7/C=C\CCCCN7[C@H]45)C6)nccc3c2c1` (stereo not given in full), for which the IC50 in assay [2] worked out at 16.6 µM. The inhibition in assay [1] was 74.3%.

For the compound `CCCCCCCCCCCCn1c2ccccc2c2ccnc(C3=C[C@@]4(O)CC/C=C\CCCCN5CC[C@@H]3[C@]3(C[C@@H]6/C=C\CCCCN6[C@H]34)C5)c21`, the inhibition in assay [1] came to 0%.

Consider `Oc1cccc2c1[nH]c1c(C3=C[C@@]4(O)CC/C=C\CCCCN5CC[C@@H]3[C@]3(CC6/C=C\CCCCN6[C@H]34)C5)nccc12` (stereo not given in full), for which, in assay [2], the half-maximal inhibitory concentration (IC50) came to 4.8 µM.

With `CC(C)COc1cccc2c3ccnc(C4=C[C@@]5(O)CC/C=C\CCCCN6CCC4[C@]4(C[C@@H]7/C=C\CCCCN7[C@H]45)C6)c3n(CC(C)C)c12` (stereo not given in full), the inhibition in assay [1] came out at 24.2%.

As for `CC(=O)Nc1nc(C)c(S(=O)(=O)Oc2cccc3c2[nH]c2c(C4=C[C@@]5(O)CC/C=C\CCCCN6CCC4[C@]4(C[C@@H]7CCC(=O)CCCN7[C@H]45)C6)nccc23)s1` (stereo not given in full), in assay [2], the IC50 stood at 8.5 µM. For the same compound, the inhibition in assay [1] was 78.8%.

As for `O=C1CCCN2[C@@H](CC1)C[C@]13CN4CCCC/C=C\CC[C@](O)(C=C(c5nccc6c5[nH]c5ccccc56)C1CC4)[C@H]23` (stereo not given in full) [MANZAMINE E], in assay [2], the IC50 amounted to 25 µM.

With `COC(=O)CCCCn1c2ccccc2c2ccnc(C3=C[C@@]4(O)CC/C=C\CCCCN5CCC3[C@]3(C[C@@H]6/C=C\CCCCN6[C@H]34)C5)c21` (stereo not given in full), in assay [1], the inhibition came to 3%.

With `O=C1CCCN2[C@@H](CC1)C[C@]13CN4CCCC/C=C\CC[C@](O)(C=C(c5nccc6c5[nH]c5c(OS(=O)(=O)c7ccc(Cl)cc7)cccc56)C1CC4)[C@H]23` (stereo not given in full), the IC50 in assay [2] was determined as 7.2 µM. In addition, in assay [1], the inhibition was 76.7%.

As to `CCOc1cccc2c3ccnc(C4=C[C@@]5(O)CC/C=C\CCCCN6CCC4[C@]4(C[C@@H]7/C=C\CCCCN7[C@H]45)C6)c3n(CC)c12` (stereo not given in full) [9-N-ETHYL-8-ETHOXY-MANZAMINE A], the IC50 in assay [2] was 10.4 µM. Also, in assay [1], the inhibition was found to be 78%.

On to `O=C1CCCN2[C@@H](CC1)C[C@]13CN4CCCC/C=C\CC[C@](O)(C=C(c5nccc6c5[nH]c5c(OS(=O)(=O)c7ccc(Br)cc7)cccc56)C1CC4)[C@H]23` (stereo not given in full), for which the IC50 in assay [2] stood at 23 µM. In addition, the inhibition in assay [1] is 63%.

In the case of `O[C@]12C=C(c3nccc4c3[nH]c3ccccc34)[C@@H]3CCN(CCCC/C=C\CC1)C[C@@]31C[C@@H]3/C=C\CCCCN3[C@H]12` [MANZAMINE A], the result in assay [3], in assay [4], in assay [5] and in assay [6] was inactive. The IC50 in assay [2] stood at 10.2 µM; in assay [7] it was 1.5 µM.

For the compound `CC(=O)Oc1cccc2c1[nH]c1c(C3=C/C4=C/C/C=C\CCCCN5CCC3[C@]3(C[C@@H]6/C=C\CCCCN6[C@@H]43)C5)nccc12` (stereo not given in full) [12,13-DEHYDRO-8-O-ACETYLMANZAMINE A], the IC50 in assay [2] was found to be 4.8 µM. Besides, the inhibition in assay [1] stood at 79.1%.

Turning to `COc1cccc2c3ccnc(C4=C[C@@]5(O)CC/C=C\CCCCN6CCC4[C@]4(C[C@@H]7/C=C\CCCCN7[C@H]45)C6)c3n(C)c12` (stereo not given in full), the inhibition in assay [1] turned out to be 72.4%.

With `C1=C(c2nccc3c2[nH]c2ccccc23)C2CCN3CCCC/C=C\C/C=C/1[C@@H]1N4CCCC/C=C\[C@H]4C[C@]21C3` (stereo not given in full) [12,13-DEHYDROMANZAMINE A], the IC50 in assay [2] came to 5.4 µM. Besides, in assay [1], the inhibition stood at 71.2%.

On to `O[C@]12C=C(c3nccc4c3[nH]c3ccccc34)[C@@H]3CCN(CCCCCCCC1)C[C@@]31C[C@@H]3CCCCCCN3[C@H]12`, for which the inhibition in assay [1] came to 0%.

On to `Cc1ccc(S(=O)(=O)Oc2cccc3c2[nH]c2c(C4=C[C@@]5(O)CC/C=C\CCCCN6CCC4[C@]4(C[C@H]7/C=C\CCCCN7[C@H]45)C6)nccc23)cc1` (stereo not given in full), for which the inhibition in assay [1] was determined as 80.4%.

Regarding `O[C@]12C=C(c3nccc4c3[nH]c3ccccc34)C3CCN(CCCC/C=C\CC1)C[C@@]31C[C@]34CC[C@H](CCCN3[C@H]12)O4` (stereo not given in full), the inhibition in assay [1] came out at 88.4%.
